Laboratory results reported in ChEMBL document CHEMBL1255250, “Microbicidal properties and cytocidal selectivity of rhesus macaque theta defensins” (Antimicrob Agents Chemother, 2008).
Activity calls are given as the source filed them. The rule behind the calls is not given here.

How the values were obtained:
[1] = system: Staphylococcus aureus; assay: Microbicidal activity against Staphylococcus aureus 502a at 5 ug/ml in presence of <= 80 mM NaCl; format: functional, organism-based
Outline: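 S. aureus in log phase was incubated with 5 μg/ml peptide in 10 mM PIPES, pH 7.4, containing increasing NaCl for 2 h at 37°C. Killing was determined by colony counting and expressed as a percentage of killing in buffer alone.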

[2] = system: Candida albicans; assay: Microbicidal activity against Candida albicans 16820; format: functional
Outline: (§1)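 Log-phase organisms (1–2 × 10^6 CFU/ml) were exposed to serially diluted peptide (0.05–10.0 μg/ml final) in 10 mM PIPES, pH 7.4, with 5 mM glucose for 2 h at 37°C. Aliquots were serially diluted 1:10 to 1:10^6 in Trypticase soy or Sabouraud broth and grown 24–48 h at 37°C. MMC was the lowest concentration giving 99.9% viability loss in at least two experiments.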

[3] = system: Escherichia coli; assay: Microbicidal activity against Escherichia coli ML35 in presence of 1.2 mM Calcium ions; format: functional, organism-based
Outline: (§2)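 Log-phase E. coli ML35 or C. albicans was incubated with increasing peptide concentrations in 10 mM PIPES, pH 7.4. The buffer contained 1.2 mM CaCl2 and 0.8 mM MgCl2, or no added divalent salts. Incubation was 2 h at 37°C, and survivors were counted as colonies.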

[4] = Selectivity index, ratio of MMC for Staphylococcus aureus 502a to hemolytic activity for human erythrocytes
[5] = system: Escherichia coli; assay: Microbicidal activity against Escherichia coli ML35; format: functional; outline: as §1
[6] = system: Staphylococcus aureus; assay: Microbicidal activity against Staphylococcus aureus 502a using 10 mM sodium phosphate buffer in presence of 154 mM NaCl; format: functional, organism-based
Outline: (§3)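 Log-phase S. aureus was exposed to increasing peptide concentrations for 2 h at 37°C. Buffer was 10 mM PIPES, Tris-HCl or sodium phosphate, pH 7.4, with or without 154 mM NaCl. Killing was read by colony counting.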

[7] = system: Hs68; assay: Cytotoxicity against human HS68 cells at 100 ug/ml in presence of 10% FBS by MTT assay; format: cell-based
Outline: (§4)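 HS68 fibroblasts were grown in DMEM with 10% FBS and penicillin/streptomycin at 37°C and 5% CO2. Cells were seeded at 5 × 10^3 per well for 18 h. Medium was then switched to antibiotic-free DMEM with 0.4% or 10% FBS, as each line states, and peptide was added at 0–100 μg/ml for 1 h at 37°C. Wells were refed with growth medium and read by MTT in triplicate against no-peptide wells.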

[8] = system: Candida albicans; assay: Microbicidal activity against Candida albicans 16820 in presence of 0.8 mM Magnesium ions; format: functional, organism-based; outline: as §2
[9] = system: Escherichia coli; assay: Microbicidal activity against Escherichia coli ML35 at <=8 ug/ml in presence of 10% heat-inactivated human serum; format: functional, organism-based
Outline: (§5)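 Human serum was heat-inactivated at 55°C for 30 min and clarified by centrifugation. E. coli was then exposed to a dose series of peptide in 10 mM PIPES, pH 7.4, with 10% of this serum. Killing was counted as colonies and expressed relative to incubations without serum.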

[10] = Inhibition of beta-galactosidase in cell-free system assessed as inhibition of o-nitrophenyl-beta-d-galactopyranoside hydrolysis
[11] = system: Staphylococcus aureus; assay: Microbicidal activity against Staphylococcus aureus 502a using 10 mM PIPES buffer in presence of 154 mM NaCl; format: functional, organism-based; outline: as §3
[12] = system: Hs68; assay: Cytotoxicity against human HS68 cells at <=100 ug/ml by MTT assay in presence of 0.4% FBS; format: cell-based; outline: as §4
[13] = system: Staphylococcus aureus; assay: Microbicidal activity against Staphylococcus aureus 502a in presence of 1.2 mM Calcium ions; format: functional, organism-based
[14] = system: Hs68; assay: Cytotoxicity against human HS68 cells at 50 ug/ml by MTT assay in presence of 10% FBS; format: cell-based; outline: as §4
[15] = system: Staphylococcus aureus; assay: Microbicidal activity against Staphylococcus aureus 502a; format: functional; outline: as §1
[16] = system: Candida albicans; assay: Microbicidal activity against Candida albicans 16820 using PIPES buffer in presence of NaCl; format: functional, organism-based
Outline: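 Log-phase C. albicans was incubated with peptide in 10 mM PIPES, pH 7.4, supplemented with NaCl, for 2 h at 37°C. Survivors were plated on Sabouraud dextrose agar and counted after 18–24 h at 37°C.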

[17] = Toxicity in human Erythrocyte assessed as concentration required to achieve 3% hemolysis; format: cell-based
[18] = system: Escherichia coli; assay: Microbicidal activity against Escherichia coli ML35 assessed as induction of cytoplasmic membrane permeabilization at 1 ug/ml; format: functional, organism-based
Outline: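 Log-phase E. coli ML35 (1–2 × 10^6 CFU/ml) was incubated with peptide (0–8 μg/ml final) in 10 mM PIPES, pH 7.4, containing 3 mM ONPG. ONPG hydrolysis was followed at 405 nm for 60 min. The rate was taken as the highest kinetic slope and corrected for peptide inhibition of β-galactosidase measured cell-free.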

[19] = molecular target: Beta-galactosidase (Escherichia coli) (UniProt Q8VNN2); assay: Inhibition of Escherichia coli ML35 Beta-galactosidase assessed as inhibition of o-nitrophenyl-beta-d-galactopyranoside hydrolysis at 4 ug/ml
[20] = system: Escherichia coli; assay: Microbicidal activity against Escherichia coli ML35 in presence of 0.8 mM Magnesium ions; format: functional, organism-based; outline: as §2
[21] = Toxicity in human Erythrocyte assessed as hemolysis at 100 ug/ml; format: cell-based
Outline: (§6)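 Erythrocytes from EDTA-anticoagulated human donor blood were washed in PBS or PiBS containing 4 mM EDTA, then resuspended without EDTA at 2% (vol/vol). Cells were incubated with peptide (0.3–100 μg/ml final) for 1 h at 37°C, with or without 10% autologous serum. Supernatant A405 was expressed relative to 1% Nonidet P-40 lysis.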

[22] = Toxicity in human Erythrocyte assessed as hemolysis at 100 ug/ml in presence of 10% serum; format: cell-based; outline: as §6
[23] = system: Staphylococcus aureus; assay: Microbicidal activity against Staphylococcus aureus 502a in presence of 0.8 mM Magnesium ions; format: functional, organism-based
[24] = system: Candida albicans; assay: Microbicidal activity against Candida albicans 16820 assessed as log reduction in microbial count at 10 ug/ml using PIPES buffer
[25] = system: Escherichia coli; assay: Microbicidal activity against Escherichia coli ML35 at 16 ug/ml in presence of 10% heat-inactivated human serum; format: functional, organism-based; outline: as §5
[26] = system: Staphylococcus aureus; assay: Microbicidal activity against Staphylococcus aureus 502a using 10 mM Tris-HCl buffer in presence of 154 mM NaCl; format: functional, organism-based; outline: as §3

Beta-galactosidase (Escherichia coli), sequence (Q8VNN2 whole entry, looked up): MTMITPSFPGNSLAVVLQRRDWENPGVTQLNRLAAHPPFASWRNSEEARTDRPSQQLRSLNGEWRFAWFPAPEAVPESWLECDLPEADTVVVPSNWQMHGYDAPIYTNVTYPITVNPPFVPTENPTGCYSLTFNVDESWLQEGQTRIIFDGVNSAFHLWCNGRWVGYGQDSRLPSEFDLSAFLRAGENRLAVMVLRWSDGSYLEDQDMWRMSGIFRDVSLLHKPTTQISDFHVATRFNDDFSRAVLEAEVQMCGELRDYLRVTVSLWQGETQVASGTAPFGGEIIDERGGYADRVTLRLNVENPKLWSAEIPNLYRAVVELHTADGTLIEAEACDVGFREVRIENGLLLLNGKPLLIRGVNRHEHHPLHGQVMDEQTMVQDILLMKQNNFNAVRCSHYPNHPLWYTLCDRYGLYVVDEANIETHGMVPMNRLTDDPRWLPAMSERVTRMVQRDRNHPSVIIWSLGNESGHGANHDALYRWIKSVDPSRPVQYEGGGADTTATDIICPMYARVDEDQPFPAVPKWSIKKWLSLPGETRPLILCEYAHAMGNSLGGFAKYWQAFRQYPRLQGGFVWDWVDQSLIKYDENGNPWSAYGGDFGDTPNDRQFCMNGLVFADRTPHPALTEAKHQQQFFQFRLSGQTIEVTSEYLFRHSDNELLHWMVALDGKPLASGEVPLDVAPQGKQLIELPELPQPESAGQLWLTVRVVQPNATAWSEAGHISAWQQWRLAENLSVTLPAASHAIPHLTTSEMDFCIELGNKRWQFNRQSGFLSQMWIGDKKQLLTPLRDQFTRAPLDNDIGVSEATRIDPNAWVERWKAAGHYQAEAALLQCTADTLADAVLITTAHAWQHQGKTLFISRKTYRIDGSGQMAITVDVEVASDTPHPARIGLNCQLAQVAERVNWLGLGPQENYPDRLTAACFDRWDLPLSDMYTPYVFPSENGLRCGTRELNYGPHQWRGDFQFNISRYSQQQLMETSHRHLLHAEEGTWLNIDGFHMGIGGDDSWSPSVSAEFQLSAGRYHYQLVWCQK

CC(C)C[C@H](NC(=O)[C@H](CCCNC(=N)N)NC(=O)CNC(=O)CNC(=O)[C@@H](N)CCCNC(=N)N)C(=O)N[C@H]1CSSC[C@@H](C(=O)N[C@H](C(=O)NCC(=O)N[C@@H](CCCNC(=N)N)C(N)=O)C(C)C)NC(=O)[C@H](C(C)C)NC(=O)[C@@H]2CSSC[C@H](NC(=O)[C@H](Cc3ccc(O)cc3)NC1=O)C(=O)N[C@@H](CCCNC(=N)N)C(=O)N[C@@H](CCCNC(=N)N)C(=O)N[C@@H](CCCNC(=N)N)C(=O)N[C@@H](Cc1ccccc1)C(=O)N2
Activity [1]: Active
MMC [2]: 0.8 µg/mL
Activity [3]: Active
Selectivity Index [4]: 2
MMC [5]: 1 µg/mL
Activity [6]: Active
Activity [7]: Toxic
Activity [8]: inactive
Activity [9]: inactive
inhibition [10]: Dose-dependent effect
Activity [11]: Active
Activity [12]: Toxic
Activity [13]: Active
Activity [14]: Toxic
MMC [15]: 0.4 µg/mL
Activity [16]: Active
Activity [17]: 0.8 µg/mL
Activity [18]: Active
inhibition [19]: 36%
Activity [20]: Active
Activity [21]: Toxic
Activity [22]: Toxic
Activity [23]: Active
FC [24]: >3
Activity [25]: Active
Activity [26]: Active
